Assay outcomes (PubChem BioAssay)
XiGFP reactiv – reactivates the inactive X chromosome in mouse fibroblasts; XiGFP mouse fibroblasts, % GFP-positive cells imaging, 3 d; cells co-treated with 5-aza-dC sensitizer; scaled so ellipticine positive control = 100%; activation, % at 7.58 µM; 360,000 compounds, 0.055% hits; AID 743238;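 active means mean normalized replicate activation at least 10% and every replicate at or above 10%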;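 further: 0% = median of on-plate neutral control wells and 100% = ellipticine 6 µM median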
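System: 68-5-11 XiGFP fibroblast line; Timing: 3 days compound exposure; Compound dosing: one concentration, pinned; Benchmarks: positive control ellipticine, 6 µM final; Buffer or medium: DMEM containing 5-aza-dC.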
AF4-AF9 inh – MLL-AF4/AF9 protein interaction inhibition | inhibition, % at 10 µM | AID 651704 | AlphaScreen, biotin-AF4 peptide binding to FLAG-AF9 | P42568 | 350,000 compounds, 0.47% hits;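 active means every replicate reaching a set inhibition limit, whatever the replicate mean, cut at about 25% in these data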;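 further: 0% = plate neutral control median and 100% = total signal loss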
CASP6 VEID inh – blocks human caspase-6 cleavage activity; inhibition, % at 12.5 µM; AID 686996; 350,000 compounds, 0.53% hits; purified caspase-6, Z-VEID-R110 cleavage fluorescence;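 active means mean inhibition across replicates at least about 35%, with every replicate also reaching that limit, limit read from the data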;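 further: 0% = median of neutral control wells and 100% = no fluorescence left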
RAD52 anneal inh – RAD52 (human) annealing inhibition. P43351. recombinant RAD52 DNA annealing, FRET fluorescence. inhibition, % at 18.7 µM. 360,000 compounds, 0.46% hits. AID 651710;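 active means every replicate showing at least 50% inhibition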
RAD54 branch – RAD54 (human) branch migration inhibition; Q92698; RAD54 Holliday junction branch migration, FAM/BHQ fluorescence; inhibition, % at 10.4 µM; 360,000 compounds, 0.14% hits; AID 602329;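 active means mean normalized replicate activity at least 40 and at least half of replicates scoring 40 or more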;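 further: 0% = median of neutral control wells and 100% = median of positive control wells; inhibitors cause a drop in the FAM fluorescence signal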
Target sequence (Q92698 whole entry, looked up): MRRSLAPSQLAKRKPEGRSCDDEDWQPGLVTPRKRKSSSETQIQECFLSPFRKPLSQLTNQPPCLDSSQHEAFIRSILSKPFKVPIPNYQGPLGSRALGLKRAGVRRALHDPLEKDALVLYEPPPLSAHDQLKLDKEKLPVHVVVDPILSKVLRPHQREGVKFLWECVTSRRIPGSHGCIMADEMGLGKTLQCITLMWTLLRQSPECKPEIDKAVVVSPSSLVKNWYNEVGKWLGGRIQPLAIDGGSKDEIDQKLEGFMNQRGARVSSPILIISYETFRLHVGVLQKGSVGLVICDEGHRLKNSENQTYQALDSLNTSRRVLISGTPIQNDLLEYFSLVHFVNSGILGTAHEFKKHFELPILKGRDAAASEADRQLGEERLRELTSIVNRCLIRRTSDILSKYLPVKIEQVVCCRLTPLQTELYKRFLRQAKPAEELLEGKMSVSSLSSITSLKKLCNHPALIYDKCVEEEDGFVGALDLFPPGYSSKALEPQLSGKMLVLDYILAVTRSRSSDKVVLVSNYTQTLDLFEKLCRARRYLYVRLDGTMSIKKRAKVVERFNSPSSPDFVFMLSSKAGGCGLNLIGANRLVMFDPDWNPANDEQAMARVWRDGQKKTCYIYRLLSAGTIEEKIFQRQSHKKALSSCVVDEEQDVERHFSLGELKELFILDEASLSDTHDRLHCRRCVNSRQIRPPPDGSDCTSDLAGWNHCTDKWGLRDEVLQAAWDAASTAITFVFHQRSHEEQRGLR
S100A4 inh HTS – inhibitors of human S100A4 binding to myosin IIA peptide; P26447; S100A4/TAMRA-MyoIIA peptide fluorescence polarization; inhibition, % at 10.7 µM; 360,000 compounds, 0.14% hits; AID 652163;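 active means mean inhibition of at least 70% across replicates, with every replicate also reaching that level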
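Compound dosing: one dose per compound; test system: human S100A4 monomer with TAMRA-labelled myosin IIA peptide; probe or stimulus: TAMRA-labelled myosin IIA heavy-chain peptide probe, 5 nM; medium: HEPES buffer with Ca2+, pH 7.2; schedule: 5 min incubation before reading; benchmarks: neutral control DMSO, positive control TFP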
* hit, by the source's call; i = inactive; ? = inconclusive; nt = no result shown; + = active, no number. Most compounds without a hit are left out; they make up all but 1.3% or so of the library.

SMILES | XiGFP reactiv | AF4-AF9 inh | CASP6 VEID inh | RAD52 anneal inh | RAD54 branch | S100A4 inh HTS
CC1(C)COC(/C=C/c2cccc([N+](=O)[O-])c2)=N1 | 0 | 0 | 46* | -14 | nt | 3
N#Cc1c(NC(=O)c2ccc(Br)o2)n(-c2ccccc2)c2nc3ccccc3nc12 | 4 | -7 | 46* | -37 | -1 | -1
COc1cccc2c1C(=O)c1c(O)c3c(c(O)c1C2=O)C[C@@](O)(C(C)=O)C[C@@H]3O[C@H]1C[C@H](N)[C@H](O)[C@H](C)O1 | 1 | 31* | -82 | i | -111 | +
COc1cccc(-c2ccc3c(c2)[C@@H]2[C@@H](CCN2C(=O)NC2CCCC2)[C@H](CO)N3C)c1 | 0 | 26* | 2 | 3 | -1 | 11
O=C(C[C@@H]1C=C[C@@H](NC(=O)C2CC2)[C@@H](CO)O1)NCCc1cscn1 | 0 | -8 | 4 | 3 | nt | -3
C[C@H]1CN([C@@H](C)CO)C(=O)c2cc(Br)cnc2O[C@H]1CN(C)C(=O)c1ccccc1F | 0 | -2 | -6 | 6 | 2 | 139*
C[C@@H]1CCCCO[C@H](CN(C)S(=O)(=O)c2cccs2)[C@@H](C)CN([C@@H](C)CO)C(=O)c2cc(NS(=O)(=O)c3cccs3)ccc2O1 | 0 | 1 | -1 | -71 | nt | 103*
COCCn1c(SCC(=O)Nc2cc(C)on2)nnc1-c1ccccc1 | 0 | 34* | 0 | -6 | 7 | -1
COc1cc(CN2[C@@H]3CNC[C@H]2C3c2ccc(-c3cccc(C)c3)cc2)cc(OC)c1 (stereo not given in full) | 0 | 3 | nt | 59* | nt | -3
O=C(C[C@@H]1C=C[C@H](NC(=O)C2CC2)[C@H](CO)O1)Nc1nccs1 | 0 | 1 | 83* | 4 | -7 | -1
COc1ccc(C#Cc2ccc3c(c2)[C@@H]2[C@@H](CCN2S(=O)(=O)c2cccc(OC)c2)[C@@H](CO)N3C)cc1 | 0 | 0 | 1 | 67* | 5 | 0
O=C(c1cnccn1)N1CC(=O)N2[C@@H](CO)[C@H](c3ccc(-c4ccc(F)cc4)cc3)[C@@H]2C1 | 0 | -1 | 0 | 1 | nt | 14
C[C@@H]1CN([C@H](C)CO)C(=O)c2cc(NC(=O)Cc3ccccc3)ccc2O[C@@H](C)CCCCO[C@H]1CN(C)Cc1ccccc1 | 0 | 4 | -2 | 20 | -3 | -9
C[C@H]1CN(C)C(=O)c2ccccc2O[C@H]1CN(C)S(C)(=O)=O | 0 | nt | nt | nt | nt | nt
Cc1ccc(C)c(N2C(=N)S/C(=C\c3ccc(-c4ccccc4C(=O)O)o3)C2=O)c1 | 0 | -5 | 37* | -84 | -12 | -4
Cc1cccc(/C=C(\C(=O)O)c2ccc(S(=O)(=O)N3CCCC3)s2)c1 | 0 | -5 | 52* | -8 | -1 | -4
COc1ccc2c3c(n(C)c2c1)[C@H](CO)N(CC1CCCCC1)CC31CCN(C(=O)CN(C)C)CC1 | 0 | 4 | nt | -45 | nt | 2
C[C@H](CO)N1C[C@H](C)[C@H](CN(C)S(=O)(=O)c2cn(C)cn2)Oc2ccc(NS(C)(=O)=O)cc2CC1=O | 0 | nt | nt | nt | 1 | nt
Cc1cc(SCC(=O)c2ccc(O)c(O)c2)n2nc(C)c(-c3ccccc3)c2n1 | 0 | ? | 39* | -8 | 8 | -5
CCC(=O)N1C[C@@H]2[C@H](c3ccccc31)[C@@H](CO)N2C(=O)CC | 0 | -1 | -4 | 6 | 1 | 73*
CN1c2ccc(C3=CCCCC3)cc2[C@H]2[C@H](CCN2C(=O)C2CCCC2)[C@@H]1CO | 0 | 2 | -2 | -12 | 1 | 8
CN1C(=O)c2cc(NC(=O)c3ccc(F)c(F)c3)ccc2OC[C@H]2O[C@@H](CC(=O)N3CCOCC3)CC[C@H]21 | 0 | 0 | 0 | 21 | 6 | 5
CN1C(=O)c2cc(NC(=O)c3ccc(F)c(F)c3)ccc2OC[C@H]2O[C@H](CC(=O)N3CCCCC3)CC[C@H]21 | 0 | 1 | 2 | 3 | -2 | 6
CC(C)c1ccc(NC(=O)Nc2nc(C(N)C3CCCCC3)cs2)cc1 (stereo not given) | 0 | ? | -1 | -62 | -2 | -7
CC(C)Sc1nc2c(cnn2-c2ccc(F)cc2)c(=O)[nH]1 | 0 | -4 | -4 | -3 | -3 | -3
SMILES | XiGFP reactiv | AF4-AF9 inh | CASP6 VEID inh | RAD52 anneal inh | RAD54 branch | S100A4 inh HTS
COc1ccc2c3c(n(C)c2c1)[C@@H](CO)NCC31CN(Cc2cc(-c3ccccc3)on2)C1 | 0 | 5 | nt | 33 | nt | 2
COc1ccccc1C#Cc1ccc2c(c1)O[C@H](CN(C)Cc1cncnc1)[C@@H](C)CN([C@H](C)CO)S2(=O)=O | 26* | 0 | -3 | 0 | 5 | -7
Cc1ccc(S(=O)(=O)Nc2ccccc2F)cc1C(=O)OC(C)C(=O)N1CCOCC1 (stereo not given) | 0 | 11 | 3 | 3 | nt | 75*
COc1ccc(CCCc2nc3ccccc3[nH]2)cc1 | 30* | 1 | 1 | -2 | nt | -3
CCOc1ccccc1/C=C(\C(=O)O)c1ccc(S(=O)(=O)N2CCCCC2)s1 | 0 | -2 | 36* | -4 | -5 | -3
COc1ccc2c3c(n(C)c2c1)[C@H](CO)N(C(=O)NC(C)C)CC31CCN(CC2CC2)CC1 | 0 | 11 | -7 | -2 | nt | 6
CC1=NN(c2ccc(C(=O)O)cc2)C(=O)/C1=C\c1ccc(OC(=O)c2cccs2)cc1 | 0 | -2 | 52* | 4 | nt | 0
COc1ccc(S(=O)(=O)Nc2ccc3c(c2)C(=O)N([C@H](C)CO)C[C@@H](C)[C@H](CN(C)Cc2ccc(Cl)c(Cl)c2)OCCCC[C@@H](C)O3)cc1 | -1 | nt | nt | nt | -5 | nt
Cc1ccc(Nc2nc(-c3ccc(O)c(O)c3)cs2)nc1 | 0 | 42* | 29 | -18 | nt | 2
CC=Cc1ccc2n(c1=O)C[C@H]1[C@H](CO)[C@@H](C(=O)NCCC)[C@@H]2N1C(=O)C1CC1 (mixture of isomers) | 0 | 2 | -3 | 0 | 3 | 33
c1ccc(CN2CCC3CC2c2cc(N4CCCCC4)ccc23)cc1 (stereo not given) | 0 | 22 | -6 | -31 | -8 | -8
CC(=O)N(C)C[C@H]1Oc2ccc(NC(=O)NC(C)C)cc2CC(=O)N(C)C[C@H]1C | 0 | nt | nt | nt | nt | nt
C[C@@H]1CCCCO[C@@H](CN(C)Cc2ccc3c(c2)OCO3)[C@H](C)CN([C@@H](C)CO)C(=O)c2cc(NS(=O)(=O)c3ccccc3)ccc2O1 | 0 | 1 | 2 | 22 | -11 | 1
